Experimental data: ChEMBL document CHEMBL1138468, “Potent, brain-penetrant, hydroisoindoline-based human neurokinin-1 receptor antagonists” (J Med Chem, 2009)
Blank lines part the entries; values can stand above or below the compound they belong to.

Key:
Substance-P receptor [1] = molecular target: T1, Substance-P receptor (Homo sapiens, UniProt P25103); experiment: Antagonist activity at human NK1 receptor expressed in CHO cells assessed as inhibition of substance P-induced IP1 formation at 100 nM; assay type: functional, cell-based; parameters: scale not given: the % may be the effect or the level left
How it was run: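 CHO cells stably expressing recombinant human NK1 receptor; substance-P-evoked IP-1 formation measured with antagonist present at 100 nM; value given as % of substance P response remaining.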

Substance-P receptor [2] = molecular target: T1, Substance-P receptor; experiment: Displacement of [125I]substance P human recombinant NK1 receptor expressed in CHO cells in absence of human serum albumin; assay type: cell-based
How it was run: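 Competitive radioligand binding with [125I]substance P on CHO cells stably expressing recombinant hNK1 receptor; IC50 determined without and with 50% human serum.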

Gerbillinae [3] = experiment: Toxicity in iv dosed gerbils brain assessed as inhibition of GR-73632-induced foot tapping after 1 hr; assay type: organism-based; details: in vivo
Gerbillinae [4] = experiment: Toxicity in iv dosed gerbils brain assessed as inhibition of GR-73632-induced foot tapping after 24 hrs; assay type: organism-based; details: in vivo
Macaca mulatta = organism: Macaca mulatta; experiment: Ex vivo NK1 receptor occupancy in rhesus brain at plasma level of 31 ng/ml
Rhesus monkey [5] = experiment: Ex vivo NK1 receptor occupancy in rhesus monkey brain at plasma level of 390 ng/ml; assay type: functional, Macaca mulatta
Cytochrome P450 2C19 = Cytochrome P450 2C19 (Homo sapiens, UniProt P33261); experiment: Inhibition of human CYP2C19; assay type: ADME
Cytochrome P450 2C8 = molecular target: T2, Cytochrome P450 2C8 (Homo sapiens, UniProt P10632); experiment: Inhibition of human CYP2C8; assay type: ADME
T2 sequence (P10632 whole entry): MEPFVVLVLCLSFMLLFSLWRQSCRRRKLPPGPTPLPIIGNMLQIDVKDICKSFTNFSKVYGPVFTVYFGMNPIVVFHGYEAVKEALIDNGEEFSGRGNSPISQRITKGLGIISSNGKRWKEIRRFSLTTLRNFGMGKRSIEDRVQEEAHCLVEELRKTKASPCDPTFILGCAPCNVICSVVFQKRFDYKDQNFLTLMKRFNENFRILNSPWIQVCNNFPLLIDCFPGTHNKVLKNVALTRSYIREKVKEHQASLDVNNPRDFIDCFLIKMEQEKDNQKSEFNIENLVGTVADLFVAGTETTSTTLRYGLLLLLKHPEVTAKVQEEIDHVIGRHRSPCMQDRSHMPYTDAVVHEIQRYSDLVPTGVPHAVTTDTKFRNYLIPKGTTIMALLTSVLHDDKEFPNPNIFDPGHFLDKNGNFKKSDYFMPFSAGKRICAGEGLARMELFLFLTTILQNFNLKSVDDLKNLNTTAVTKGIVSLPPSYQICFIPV

[6] = Half life in monkey at 0.5 mg/kg, iv and 1 mg/kg, po; assay type: ADME, organism-based, Macaca mulatta; details: rhesus monkey, in vivo
How it was run: (§1)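 Dogs and monkeys dosed at 0.5 mg/kg iv and 1 mg/kg po; plasma sampled to derive clearance, Vdss, half-life, oral bioavailability and dose-normalised oral AUC(0-∞).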

[7] = Volume of distribution at steady state in monkey at 0.5 mg/kg, iv and 1 mg/kg, po; assay type: ADME, organism-based, Macaca mulatta; details: rhesus monkey, in vivo, read-out: Vdss; how it was run: as §1
Neuromedin-K receptor = molecular target: T3, Neuromedin-K receptor (Homo sapiens, UniProt P29371); experiment: Binding affinity to human NK3 receptor
T3 sequence (P29371 whole entry): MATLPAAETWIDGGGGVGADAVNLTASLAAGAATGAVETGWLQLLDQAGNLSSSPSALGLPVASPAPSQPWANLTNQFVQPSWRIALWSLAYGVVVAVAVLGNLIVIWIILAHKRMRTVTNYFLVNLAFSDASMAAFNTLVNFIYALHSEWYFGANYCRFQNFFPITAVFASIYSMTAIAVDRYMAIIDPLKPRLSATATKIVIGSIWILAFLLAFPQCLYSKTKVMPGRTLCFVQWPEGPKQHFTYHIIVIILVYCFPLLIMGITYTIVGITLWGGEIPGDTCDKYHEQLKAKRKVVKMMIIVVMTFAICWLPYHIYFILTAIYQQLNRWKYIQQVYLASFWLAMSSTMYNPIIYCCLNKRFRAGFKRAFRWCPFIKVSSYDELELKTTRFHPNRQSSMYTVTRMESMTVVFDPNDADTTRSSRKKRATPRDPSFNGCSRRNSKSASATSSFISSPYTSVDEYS

Rhesus monkey [8] = experiment: Ex vivo NK1 receptor occupancy in rhesus monkey brain at plasma level of 5 ng/ml; assay type: functional, Macaca mulatta
How it was run: (§2)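 Rhesus PET with [18F]SPARQ: striatal binding compared before and during steady-state plasma drug level, achieved by iv bolus plus matched constant iv infusion continued through imaging; occupancy vs plasma concentration fit to three-parameter Hill equation.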

Cytochrome P450 3A4 = Cytochrome P450 3A4 (Homo sapiens, UniProt P08684); experiment: Inhibition of human CYP3A4; assay type: ADME
[9] = Plasma clearance in rat at 1 mg/kg, iv and 2 mg/kg, po; assay type: ADME, organism-based
How it was run: (§3)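 Rats dosed at 1 mg/kg iv and 2 mg/kg po; plasma pharmacokinetics (clearance, Vdss, half-life, oral bioavailability) derived.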

[10] = Volume of distribution at steady state in dog at 0.5 mg/kg, iv and 1 mg/kg, po; assay type: ADME, organism-based, Canis lupus familiaris; details: in vivo, read-out: Vdss; how it was run: as §1
Gerbillinae [11] = experiment: Toxicity in iv dosed gerbils plasma assessed as inhibition of GR-73632-induced foot tapping after 1 hr; assay type: organism-based
Rhesus monkey [12] = experiment: Ex vivo NK1 receptor occupancy in rhesus monkey brain at plasma level of 37 ng/ml; assay type: functional, Macaca mulatta; how it was run: as §2
[13] = Volume of distribution at steady state in rat at 1 mg/kg, iv and 2 mg/kg, po; assay type: ADME, organism-based; details: in vivo, read-out: Vdss; how it was run: as §3
[14] = Bioavailability in rat at 1 mg/kg, iv and 2 mg/kg; assay type: ADME, organism-based; details: in vivo; how it was run: as §3
[15] = Plasma clearance in monkey at 0.5 mg/kg, iv and 1 mg/kg, po; assay type: ADME, organism-based, Macaca mulatta; details: rhesus monkey; how it was run: as §1
[16] = Half life in rat at 1 mg/kg, iv and 2 mg/kg, po; assay type: ADME, organism-based; details: in vivo; how it was run: as §3
Gerbillinae [17] = experiment: in iv dosed gerbils plasma assessed as inhibition of GR-73632-induced foot tapping after 24 hrs
Substance-K receptor = molecular target: T4, Substance-K receptor (Homo sapiens, UniProt P21452); experiment: Binding affinity to human NK2 receptor
T4 sequence (P21452 whole entry): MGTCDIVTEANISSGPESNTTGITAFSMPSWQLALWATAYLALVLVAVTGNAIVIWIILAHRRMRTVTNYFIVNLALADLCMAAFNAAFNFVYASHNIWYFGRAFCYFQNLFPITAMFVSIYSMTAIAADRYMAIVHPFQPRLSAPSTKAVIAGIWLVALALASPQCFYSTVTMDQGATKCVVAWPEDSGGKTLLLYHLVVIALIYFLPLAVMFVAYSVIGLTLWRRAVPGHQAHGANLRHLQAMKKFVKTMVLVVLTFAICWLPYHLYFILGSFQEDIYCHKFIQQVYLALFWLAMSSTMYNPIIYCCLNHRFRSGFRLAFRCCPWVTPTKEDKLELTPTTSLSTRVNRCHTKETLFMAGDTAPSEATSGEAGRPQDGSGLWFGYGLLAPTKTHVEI

Cytochrome P450 1A2 = molecular target: T5, Cytochrome P450 1A2 (Homo sapiens, UniProt P05177); experiment: Inhibition of human CYP1A2; assay type: ADME
T5 sequence (P05177 whole entry): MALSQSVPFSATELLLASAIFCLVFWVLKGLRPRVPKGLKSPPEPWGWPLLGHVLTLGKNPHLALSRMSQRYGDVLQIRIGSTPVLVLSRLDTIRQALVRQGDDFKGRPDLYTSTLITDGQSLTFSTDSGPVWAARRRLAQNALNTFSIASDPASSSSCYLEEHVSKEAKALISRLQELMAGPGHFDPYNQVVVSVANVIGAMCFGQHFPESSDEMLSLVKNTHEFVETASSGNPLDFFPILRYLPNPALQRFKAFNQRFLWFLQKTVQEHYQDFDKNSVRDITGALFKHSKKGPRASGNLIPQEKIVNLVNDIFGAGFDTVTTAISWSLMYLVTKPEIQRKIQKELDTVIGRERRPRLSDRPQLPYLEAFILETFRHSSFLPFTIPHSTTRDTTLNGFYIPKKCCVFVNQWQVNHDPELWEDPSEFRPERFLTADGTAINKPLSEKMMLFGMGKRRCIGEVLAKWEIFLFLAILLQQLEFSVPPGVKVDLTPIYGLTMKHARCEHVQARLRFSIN

[18] = Half life in dog at 0.5 mg/kg, iv and 1 mg/kg, po; assay type: ADME, organism-based, Canis lupus familiaris; details: in vivo; how it was run: as §1
Cytochrome P450 2C9 = Cytochrome P450 2C9 (Homo sapiens, UniProt P11712); experiment: Inhibition of human CYP2C9; assay type: ADME
[19] = Bioavailability in dog at 0.5 mg/kg, iv and 1 mg/kg, po; assay type: ADME, organism-based, Canis lupus familiaris; details: in vivo; how it was run: as §1
[20] = Bioavailability in monkey at 0.5 mg/kg, iv and 1 mg/kg, po; assay type: ADME, organism-based, Macaca mulatta; details: rhesus monkey, in vivo; how it was run: as §1
Cytochrome P450 2D6 = Cytochrome P450 2D6 (Homo sapiens, UniProt P10635); experiment: Inhibition of human CYP2D6; assay type: ADME
[21] = Plasma clearance in dog at 0.5 mg/kg, iv and 1 mg/kg, po; assay type: ADME, organism-based, Canis lupus familiaris; how it was run: as §1

T1 sequence (P25103 whole entry): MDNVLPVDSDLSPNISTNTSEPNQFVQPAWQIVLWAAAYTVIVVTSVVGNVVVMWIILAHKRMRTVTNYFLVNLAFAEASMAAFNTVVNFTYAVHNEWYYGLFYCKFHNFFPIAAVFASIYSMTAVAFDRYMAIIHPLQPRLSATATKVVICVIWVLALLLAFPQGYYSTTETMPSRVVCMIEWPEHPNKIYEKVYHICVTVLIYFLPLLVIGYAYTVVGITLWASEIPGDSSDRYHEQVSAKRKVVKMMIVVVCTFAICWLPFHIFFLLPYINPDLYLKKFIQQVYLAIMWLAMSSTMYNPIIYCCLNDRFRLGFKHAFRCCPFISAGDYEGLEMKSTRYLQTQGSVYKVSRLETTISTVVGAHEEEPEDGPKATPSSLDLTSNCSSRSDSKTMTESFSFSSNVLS
Chain of Cytochrome P450 2C19 (P33261 whole entry): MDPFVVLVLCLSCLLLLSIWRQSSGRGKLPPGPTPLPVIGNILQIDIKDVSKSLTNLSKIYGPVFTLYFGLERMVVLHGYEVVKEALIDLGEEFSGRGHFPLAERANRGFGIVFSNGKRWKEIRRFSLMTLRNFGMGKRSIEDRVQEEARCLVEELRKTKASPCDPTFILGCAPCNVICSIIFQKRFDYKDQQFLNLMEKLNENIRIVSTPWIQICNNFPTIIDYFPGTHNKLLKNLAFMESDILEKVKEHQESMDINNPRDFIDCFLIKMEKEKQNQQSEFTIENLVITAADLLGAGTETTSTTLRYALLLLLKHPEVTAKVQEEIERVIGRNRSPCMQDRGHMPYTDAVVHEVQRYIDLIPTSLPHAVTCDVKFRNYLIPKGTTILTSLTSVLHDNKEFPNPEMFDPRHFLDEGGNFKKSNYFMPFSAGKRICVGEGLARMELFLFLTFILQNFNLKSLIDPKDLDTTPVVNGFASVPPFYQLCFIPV
Chain of Cytochrome P450 3A4 (P08684 whole entry): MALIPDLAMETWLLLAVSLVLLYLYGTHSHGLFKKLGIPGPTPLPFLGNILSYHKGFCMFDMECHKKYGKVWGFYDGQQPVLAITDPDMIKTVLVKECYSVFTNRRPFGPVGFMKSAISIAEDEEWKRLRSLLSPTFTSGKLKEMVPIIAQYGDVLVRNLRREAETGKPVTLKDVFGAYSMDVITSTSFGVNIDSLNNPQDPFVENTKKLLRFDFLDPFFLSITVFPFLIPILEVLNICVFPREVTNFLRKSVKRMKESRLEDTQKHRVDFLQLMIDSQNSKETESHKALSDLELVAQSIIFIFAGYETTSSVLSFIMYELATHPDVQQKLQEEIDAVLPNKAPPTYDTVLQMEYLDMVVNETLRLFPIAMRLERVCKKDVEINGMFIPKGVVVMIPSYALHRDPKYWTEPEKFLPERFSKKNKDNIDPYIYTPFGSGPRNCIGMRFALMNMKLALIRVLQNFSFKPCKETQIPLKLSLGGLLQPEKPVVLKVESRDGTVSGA
Chain of Cytochrome P450 2D6 (P10635 whole entry): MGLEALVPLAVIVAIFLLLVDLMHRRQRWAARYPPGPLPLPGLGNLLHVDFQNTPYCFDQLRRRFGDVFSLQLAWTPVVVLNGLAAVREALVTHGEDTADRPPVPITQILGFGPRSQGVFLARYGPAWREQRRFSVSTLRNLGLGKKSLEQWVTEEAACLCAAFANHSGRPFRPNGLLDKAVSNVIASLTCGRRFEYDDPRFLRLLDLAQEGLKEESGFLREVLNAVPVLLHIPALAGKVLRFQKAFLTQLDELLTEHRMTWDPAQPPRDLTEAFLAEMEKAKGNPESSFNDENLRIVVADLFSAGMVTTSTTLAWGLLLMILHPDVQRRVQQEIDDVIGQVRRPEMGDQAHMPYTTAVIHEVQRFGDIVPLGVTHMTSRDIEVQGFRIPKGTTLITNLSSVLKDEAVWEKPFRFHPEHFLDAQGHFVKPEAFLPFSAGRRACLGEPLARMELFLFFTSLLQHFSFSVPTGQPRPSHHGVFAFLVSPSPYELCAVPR
Chain of Cytochrome P450 2C9 (P11712 whole entry): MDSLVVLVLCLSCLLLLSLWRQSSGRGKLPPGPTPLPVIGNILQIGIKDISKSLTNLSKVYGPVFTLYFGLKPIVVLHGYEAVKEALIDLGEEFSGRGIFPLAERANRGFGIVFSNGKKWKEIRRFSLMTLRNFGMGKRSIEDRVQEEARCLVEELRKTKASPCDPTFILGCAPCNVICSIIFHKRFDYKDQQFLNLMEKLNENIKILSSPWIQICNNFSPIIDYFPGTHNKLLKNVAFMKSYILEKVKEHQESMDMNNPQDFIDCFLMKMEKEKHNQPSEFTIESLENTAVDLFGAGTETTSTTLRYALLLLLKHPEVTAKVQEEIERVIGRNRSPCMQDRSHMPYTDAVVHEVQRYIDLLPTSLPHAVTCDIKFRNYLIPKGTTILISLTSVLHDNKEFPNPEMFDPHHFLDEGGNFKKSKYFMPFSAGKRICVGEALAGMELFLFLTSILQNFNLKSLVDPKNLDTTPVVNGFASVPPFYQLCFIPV

- Activity (Substance-P receptor [1]): 79%
- IC50 (Substance-P receptor [2]): 0.525 nM
SMILES: C[C@@H](O[C@H]1CC[C@@H]2CN(c3cnccn3)C[C@H]2[C@@H]1c1ccc(F)cc1)c1cc(C(F)(F)F)cc(C(F)(F)F)c1

- Activity (Substance-P receptor [1]): 40%
- IC50 (Substance-P receptor [2]): 0.11 nM
SMILES: CC(=O)N1C[C@H]2CC[C@H](O[C@H](C)c3cc(C(F)(F)F)cc(C(F)(F)F)c3)[C@@H](c3ccc(F)cc3)[C@@H]2C1

- Activity (Substance-P receptor [1]): 58%
- IC50 (Substance-P receptor [2]): 0.09 nM
SMILES: CNC(=O)N1C[C@H]2CC[C@H](O[C@H](C)c3cc(C(F)(F)F)cc(C(F)(F)F)c3)[C@@H](c3ccc(F)cc3)[C@@H]2C1

- Activity (Substance-P receptor [1]): 4%
- IC50 (Substance-P receptor [2]): 0.13 nM
SMILES: C[C@@H](O[C@H]1CC[C@@H]2CN(C3=CC(=O)CCC3)C[C@H]2[C@@H]1c1ccc(F)cc1)c1cc(C(F)(F)F)cc(C(F)(F)F)c1
- ID50 (Gerbillinae [3]): 0.18 mg/kg
- ID50 (Gerbillinae [4]): 0.3 mg/kg

Second part, the compound before the results:

SMILES: CC1=C(N2C[C@H]3CC[C@H](O[C@H](C)c4cc(C(F)(F)F)cc(C(F)(F)F)c4)[C@@H](c4ccc(F)cc4)[C@@H]3C2)CCC1=O
- ID50 (Gerbillinae [3]): 0.13 mg/kg
- Activity (Substance-P receptor [1]): 9%
- ID50 (Gerbillinae [4]): 0.2 mg/kg
- IC50 (Substance-P receptor [2]): 0.1 nM

SMILES: C[C@@H](O[C@H]1CC[C@@H]2CNC[C@H]2[C@@H]1c1ccc(F)cc1)c1cc(C(F)(F)F)cc(C(F)(F)F)c1
- Activity (Substance-P receptor [1]): 44%
- IC50 (Substance-P receptor [2]): 0.15 nM

SMILES: C[C@@H](O[C@H]1CN(C2=CC(=O)CC2)C[C@@H]1c1ccc(F)cc1)c1cc(C(F)(F)F)cc(C(F)(F)F)c1
- Activity (Macaca mulatta): 50%
- Activity (Rhesus monkey [5]): >=90%

SMILES: C[C@@H](O[C@H]1CC[C@@H]2CN(C)C[C@H]2[C@@H]1c1ccc(F)cc1)c1cc(C(F)(F)F)cc(C(F)(F)F)c1
- Activity (Substance-P receptor [1]): 54%
- IC50 (Substance-P receptor [2]): 0.255 nM

SMILES: C[C@@H](O[C@H]1CC[C@@H]2CN(C3=CC(=O)CC3)C[C@H]2[C@@H]1c1ccc(F)cc1)c1cc(C(F)(F)F)cc(C(F)(F)F)c1 [SERLOPITANT]
- IC50 (Cytochrome P450 2C19): 29000 nM
- ID50 (Gerbillinae [3]): 0.08 mg/kg
- IC50 (Cytochrome P450 2C8): 58000 nM
- half-life [6]: 24 h
- Vd [7]: 2 L/kg
- Ki (Neuromedin-K receptor): 2400 nM
- Activity (Rhesus monkey [8]): 50%
- IC50 (Cytochrome P450 3A4): 39000 nM
- clearance [9]: 0.7 mL/min/kg
- Vd [10]: 2 L/kg
- IC50 (Gerbillinae [11]): 6.5 nM
- Activity (Rhesus monkey [12]): 90%
- Vd [13]: 1.5 L/kg
- bioavailability [14]: 40%
- clearance [15]: 1 mL/min/kg
- half-life [16]: 24 h
- IC50 (Gerbillinae [17]): 6 nM
- Ki (Substance-K receptor): 2400 nM
- IC50 (Cytochrome P450 1A2): > 100000 nM
- half-life [18]: 31 h
- Activity (Substance-P receptor [1]): 5%
- IC50 (Cytochrome P450 2C9): 30000 nM
- bioavailability [19]: 71%
- bioavailability [20]: 69%
- IC50 (Cytochrome P450 2D6): 35000 nM
- ID50 (Gerbillinae [4]): 0.46 mg/kg
- IC50 (Substance-P receptor [2]): 0.06 nM
- clearance [21]: 0.7 mL/min/kg
